STAT1 blocker – STAT1 signaling inhibitors, primary screen, cell-based, HTS, luciferase reporter | NIH 3T3 STAT1-luciferase reporter, IFN-gamma, luminescence | inhibition, % at 5.5 µM | hit rate 0.35% among 200,000;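 active = inhibition above a set limit, the mean inhibition across all tested compounds plus 3 SD, cut at about 34% in these data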;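 also: 0% = IFN-gamma with DMSO and 100% = IFN-gamma with 300 µM nifuroxazide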
NF-kB neuron act – activators of NF-kB expression in neurons, primary screen, cell-based, HTS; human neuronal cells, NF-kB reporter expression; hits give high values; fold change at 12.5 µM; hit rate 1.6% among 190,000; AID 1239, 2008; in the data active = fold change above about 3.3
APP 5'UTR act – activators of APP 5'UTR luciferase reporter, primary screen, SH-SY5Y cells. SH-SY5Y APP 5'UTR luciferase reporter, luminescence; zero percent = DMSO vehicle wells. activation, % at 2 µM. hit rate 1% among 190,000;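 active = activation above a set limit, based on mean plus 3 SD of controls, cut at about 140% in these data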
STAT3 act-1 – IL-6 driven STAT3 reporter potentiators, primary screen, U3A cells, luciferase, luminescence, MLSCN library | IL-6 STAT3-luciferase reporter; 100% = signal with IL-6 EC80 alone | activation (% of control), % at 5.6 µM | hit rate 0.91% among 190,000 | AID 871, 2007;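 active = activation above the screen-wide mean of compound activation plus 3 SD, cut at about 130% in these data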;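 also: 0% = background luminescence of wells with medium and substrate only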
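Test system: STAT3-luciferase reporter U3A cells; Detection: reporter luminescence signal; Times: 1 h compound pre-exposure, 6 h IL-6 stimulation, 37 °C; Benchmarks: IL-6-only high control; Also added: IL-6 stimulus at 33 ng/mL final.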
STAT1 act-1 – STAT1 signaling activators, primary screen, cell-based, HTS, luciferase reporter; NIH 3T3 STAT1-luciferase reporter, IFN-gamma, luminescence; 100% = IFN-gamma alone, no compound; activation (% of control), % at 5.5 µM; hit rate 2.6% among 200,000; AID 932, 2007;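 active = activation above the screen-wide mean activation plus 3 SD, cut at about 130% in these data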;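 also: raw ratio to IFN-gamma control signal so 100% means no change and 0% no light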
STAT3 inh – IL-6 driven STAT3 reporter inhibitors, primary screen, U3A cells, luciferase, luminescence, MLSCN library; hit rate 0.89% among 190,000; inhibition, % at 5.5 µM; IL-6 STAT3-luciferase reporter; host cell line lacks STAT1; AID 862, 2007;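 active = inhibition above the mean inhibition across all screened compounds plus 3 SD, cut at about 44% in these data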;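 also: 0% = DMSO only wells and 100% = 100 µM nifuroxazide control wells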
STAT3 act-2 – STAT3 reporter potentiators, retest of hits, confirmation, U3A cells, luciferase, luminescence | shares compounds with STAT3 act-1 | IL-6 potentiation; U3A cells lack STAT1; 100 means same as IL-6 alone | potentiation (% of control), % at 5.7 µM | hit rate 64% among 1,200 | AID 1267, 2008;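 active = percent activation of the STAT3 luciferase reporter above a set limit taken from the earlier primary screen, cut at about 130% in these data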;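 also: 0% = background signal of medium plus substrate and 100% = median of IL-6 with DMSO wells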
NFkB act STAT3ct – NF-kB reporter activators in human cells, counter-screen for STAT3 activator project | shares compounds with STAT3 act-1 | NF-kappaB reporter activation | activation (% of control), % at 5.7 µM | hit rate 11% among 1,200 | AID 1309, 2008; in the data active = activation above about 120%;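 also: reporter induced by TNF-alpha stimulation; 100% = median of stimulated DMSO wells and 0% = no signal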
STAT1 act-2 – STAT1 reporter activators, IFN-gamma induced, counter-screen for STAT3 activator project, cell-based, NIH 3T3, luciferase luminescence; shares compounds with STAT3 act-1; NIH 3T3 STAT1-luciferase reporter; activation (% of control), % at 5.7 µM; hit rate 13% among 1,200; AID 1318, 2008;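 active = activation above the solvent-only control well mean plus 3 SD, set per screening run, cut at about 120% in these data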;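 also: 100% = IFN-gamma with DMSO median signal so 100% means no change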
The depositor's hits bear a star. Hits are enriched below; roughly 4.9% of the tested compounds scored in any of these assays.

For COc1ccc2nc(SCc3ccccc3C)nc(C)c2c1 the results were STAT1 blocker -9, NF-kB neuron act 1.8, APP 5'UTR act 72, STAT3 act-1 101, STAT1 act-1 108 and STAT3 inh -2.
c1ccc(-c2ccccc2-c2nc(-c3ccncc3)no2)cc1 was read as STAT1 blocker -2, NF-kB neuron act 0.7, APP 5'UTR act -3, STAT3 act-1 124, STAT1 act-1 102 and STAT3 inh -27.
O=C(c1ccc(F)cc1)N1CCN2C(=O)c3ccccc3C12c1ccc(Cl)cc1 (stereo unspecified) was read as STAT1 blocker 27, NF-kB neuron act 1.1, APP 5'UTR act 19, STAT3 act-1 204*, STAT1 act-1 74, STAT3 inh -97, STAT3 act-2 146*, NFkB act STAT3ct 116 and STAT1 act-2 97.
CCc1ccc(OCC(=O)N/N=C2\CC(=O)c3ccccc32)cc1 was read as STAT1 blocker -2, NF-kB neuron act 0.59, APP 5'UTR act -16, STAT3 act-1 146*, STAT1 act-1 102, STAT3 inh -58, STAT3 act-2 128, NFkB act STAT3ct 110 and STAT1 act-2 117.
For CCn1nc(C)c(CNC(=O)CC2C(=O)NCCN2CC(C)(C)C)c1C (stereo unspecified) the results were STAT1 blocker -9, NF-kB neuron act 1, APP 5'UTR act 4, STAT3 act-1 97, STAT1 act-1 109 and STAT3 inh 9.
CNC(=S)/N=C/NOCc1ccc(Cl)cc1Cl was read as STAT1 blocker 12, NF-kB neuron act 1.3, APP 5'UTR act 18, STAT3 act-1 84, STAT1 act-1 89 and STAT3 inh 26.
For Cc1cc(C(=O)COc2cccnc2[N+](=O)[O-])c(C)n1Cc1cccs1 the results were STAT1 blocker 13, NF-kB neuron act 1.1, APP 5'UTR act 1, STAT3 act-1 75, STAT1 act-1 87 and STAT3 inh 32.
For O=C(Nc1ccc(CN2CCCCC2)cc1)Nc1ccc(Br)cc1Cl the results were STAT1 blocker 3, NF-kB neuron act 0.97, APP 5'UTR act 5, STAT3 act-1 93, STAT1 act-1 97 and STAT3 inh 11.
For O=c1cnnc(Nc2cccc(F)c2)[nH]1 the results were STAT1 blocker 2, NF-kB neuron act 1.4, APP 5'UTR act 12, STAT3 act-1 142*, STAT1 act-1 98, STAT3 inh -51, STAT3 act-2 148*, NFkB act STAT3ct 104 and STAT1 act-2 93.
Screening O=C(Cn1nnc2ccccc21)C1CC1 returned STAT1 blocker 2, NF-kB neuron act 0.99, APP 5'UTR act 12, STAT3 act-1 102, STAT1 act-1 98 and STAT3 inh 3.
`O=C(O)CSc1c[nH]c2ccccc12` gave STAT1 blocker 9, NF-kB neuron act 1.1, APP 5'UTR act -20, STAT3 act-1 151*, STAT1 act-1 92, STAT3 inh -49, STAT3 act-2 121, NFkB act STAT3ct 104 and STAT1 act-2 96.
`CC(=O)n1cc(Nc2ccc([N+](=O)[O-])cc2)c2ccccc21` gave STAT1 blocker 0, NF-kB neuron act 1.1, APP 5'UTR act 8, STAT3 act-1 141*, STAT1 act-1 98, STAT3 inh -51, STAT3 act-2 137*, NFkB act STAT3ct 95 and STAT1 act-2 100.
